This is a sample that favours compounds with a hit; in the whole collection about 1.2% have one here.
FXIIa inh 1536: blocks human coagulation factor XIIa protease activity; P00748; purified FXIIa, Boc-QGR-AMC fluorogenic substrate, 2 h; inhibition, % at 5 µM; hit rate 0.3% among 220,000; AID 800; in the data active means inhibition above about 40%;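 further: 0% = enzyme with no compound and 100% = blank without enzyme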
PERK inh: human PERK inhibition, primary cell-based screen; inhibition, % at 5.6 µM; hit rate 0.17% among 220,000; Q9NZJ5; CHO PERK-DD fusion, SEAP luminescence translation reporter;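 active means inhibition above the mean inhibition of all tested compounds plus 3 SD, set separately per screening campaign, cut at about 2.9% in these data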;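 further: PERK kinase domain activated by AP20187 dimerizer at 100 nM; 0% = DMSO with dimerizer and 100% = rapamycin at 8.4 µM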
Furin inhibitor: inhibitors of human furin; purified furin, fluorogenic substrate cleavage; inhibition, % at 20 µM or 30 µM; P09958; hit rate 0.061% among 220,000; in the data active means inhibition above about 25%
hK5 inh: inhibitors of human kallikrein 5; inhibition, % at 5 µM; recombinant hK5, fluorogenic AMC substrate cleavage; hit rate 0.59% among 210,000;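 active means inhibition of 40% or more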;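 further: 0% = enzyme controls without compound and 100% = no-enzyme blanks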
Target sequence (Q9Y337 67-293 limits assumed): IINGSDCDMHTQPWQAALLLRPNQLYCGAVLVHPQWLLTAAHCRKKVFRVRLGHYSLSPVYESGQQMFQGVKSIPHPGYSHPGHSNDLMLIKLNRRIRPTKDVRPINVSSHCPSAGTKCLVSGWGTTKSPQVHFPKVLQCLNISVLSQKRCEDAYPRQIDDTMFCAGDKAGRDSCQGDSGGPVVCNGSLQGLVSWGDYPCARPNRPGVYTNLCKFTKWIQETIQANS
thrombin 1536: inhibitors of human thrombin; P00734; alpha-thrombin, Boc-VPR-AMC fluorogenic substrate cleavage; inhibition, % at 5 µM; hit rate 0.26% among 220,000; AID 1046;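 active means inhibition at or above 40%; inactive means inhibition below 40%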;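 further: 0% = enzyme with no compound and 100% = wells without enzyme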
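System: human alpha-thrombin protein; Compound dosing: one concentration per compound, 5 µM, with 0.2% DMSO; Timing: reaction at room temperature; Technique: AMC fluorescence, 355/460 nm; Controls: enzyme without compound as high, wells lacking enzyme as low.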
FXIa inh: blocks human coagulation factor XIa protease activity; inhibition, % at 5 µM; purified FXIa, Boc-Glu-Ala-Arg-AMC fluorogenic substrate; P03951; AID 798; hit rate 0.14% among 220,000;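 active means inhibition of at least 40%; inactive means inhibition below 40%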;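 further: fluorescence of freed AMC excited at 355 nm; 0% = enzyme without compound and 100% = no enzyme blank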
* hit, by the source's call.

For COc1ccc(CNC(=O)NC(C)(C)c2cccc(C(C)(C)NC(=O)NCc3ccc(OC)cc3)c2)cc1 the results were FXIIa inh 1536 30, PERK inh 0, Furin inhibitor -18, hK5 inh 44*, thrombin 1536 15 and FXIa inh 9.
For COc1ccc2c3c1OC1CC(O)C=CC31CCN(C)C2 (stereo not given) the results were FXIIa inh 1536 3, PERK inh 3.1*, Furin inhibitor -6, hK5 inh 3, thrombin 1536 -1 and FXIa inh 1.
For CCCCCCOc1ccc(/C(N)=N/O)cc1 the results were FXIIa inh 1536 9, PERK inh 0, Furin inhibitor -23, hK5 inh 1, thrombin 1536 4 and FXIa inh 1.
Screening Cc1csc2c(=O)sc(NC(=O)c3ccc(F)cc3Cl)nc12 returned FXIIa inh 1536 15, PERK inh -1, Furin inhibitor -21, hK5 inh 6, thrombin 1536 4 and FXIa inh 6.
`O=C(COc1ccc(Cl)cc1Cl)NC(=O)N1CCCCC1` gave FXIIa inh 1536 4, PERK inh -1, Furin inhibitor 32*, hK5 inh -13, thrombin 1536 -8 and FXIa inh -3.
`CCN(CC)C(=O)CSc1nc(C)cc(C)n1` gave FXIIa inh 1536 14, PERK inh 1, Furin inhibitor -29, hK5 inh 4, thrombin 1536 -1 and FXIa inh 1.
`CC(=O)Nc1ccc(C(=O)Nc2ccc3c(c2)OCO3)cc1` gave FXIIa inh 1536 31, PERK inh 0, Furin inhibitor -8, hK5 inh 41*, thrombin 1536 20 and FXIa inh 8.
For COc1ccc(C2CC(c3cccs3)=NN2C(=O)COC(=O)c2cncc(Br)c2)cc1OC (stereo not given) the results were PERK inh -1, Furin inhibitor -17, hK5 inh -4, thrombin 1536 -8 and FXIa inh -5.
`O=C(CN1C(=O)c2cccc3cccc1c23)Nc1ccc2c(c1)OCO2` gave FXIIa inh 1536 -2, PERK inh 0, Furin inhibitor -22, hK5 inh -11, thrombin 1536 0 and FXIa inh -11.
`O=C(CSc1ccc2c(c1)OCCO2)Nc1cccnc1` gave FXIIa inh 1536 0, PERK inh 0, Furin inhibitor -15, hK5 inh -6, thrombin 1536 -13 and FXIa inh -6.
CC(=O)N1c2ccccc2N2C(c3c(C)c(C)cc(C)c3C)=NON12 was read as FXIIa inh 1536 6, PERK inh 1, Furin inhibitor -13, hK5 inh -4, thrombin 1536 47* and FXIa inh 0.
Screening Cc1cccc(Cn2nc(C)cc2NC(=O)CCCn2ccc([N+](=O)[O-])n2)c1 returned FXIIa inh 1536 10, PERK inh 0, Furin inhibitor -22, thrombin 1536 -1 and FXIa inh -5.
O=C(O)Cc1c(C(=O)O)nnn1-c1ccc(Cl)cc1Cl was read as FXIIa inh 1536 9, PERK inh 0, Furin inhibitor -17, hK5 inh 18, thrombin 1536 -2 and FXIa inh 1.
`Cc1cccc(C(=O)N[C@H](C(=O)Nc2nc3ccc(S(C)(=O)=O)cc3s2)C(C)C)c1` gave PERK inh 0, Furin inhibitor -20, hK5 inh 5, thrombin 1536 1 and FXIa inh 2.
Screening C#CCSc1nncn1C(=O)/C=C/c1ccccc1 returned FXIIa inh 1536 31, PERK inh 1, Furin inhibitor -21, hK5 inh 35, thrombin 1536 90* and FXIa inh 30.
Cc1cc(C)n2nc(SCCOc3ccccc3F)nc2n1 was read as FXIIa inh 1536 -3, PERK inh 0, Furin inhibitor -15, hK5 inh -7, thrombin 1536 -6 and FXIa inh -5.
Screening CN(C)S(=O)(=O)Oc1ccsc1C(=O)Nc1cccc(Cl)c1 returned FXIIa inh 1536 47*, PERK inh -1, Furin inhibitor -12, hK5 inh 6, thrombin 1536 -1 and FXIa inh 19.
Screening Cc1ccc(S(=O)(=O)N(Cc2ccccc2)c2ccccc2C(=O)NCc2ccco2)cc1 returned FXIIa inh 1536 47*, PERK inh 0, Furin inhibitor -14, hK5 inh -3, thrombin 1536 -2 and FXIa inh -7.
Screening Cc1n[nH]c(C)c1S(=O)(=O)N1CCc2ccccc21 returned FXIIa inh 1536 2, PERK inh 1, Furin inhibitor -2, hK5 inh -13, thrombin 1536 -5 and FXIa inh -11.
COCCCNC(=O)CC1Oc2ccccc2NC1=O (stereo not given) was read as FXIIa inh 1536 11, PERK inh 1, Furin inhibitor -10, hK5 inh 56*, thrombin 1536 16 and FXIa inh 14.
`Cc1ccc(S(=O)(=O)N2CCN=C2c2ccccc2)cc1C` gave FXIIa inh 1536 17, PERK inh 0, Furin inhibitor -18, hK5 inh 45*, thrombin 1536 24 and FXIa inh 22.
For CC1(C)CC(c2nc(-c3ccc([N+](=O)[O-])cc3)cs2)CCO1 (stereo not given) the results were FXIIa inh 1536 2, PERK inh 1, Furin inhibitor -12, hK5 inh -7, thrombin 1536 0 and FXIa inh -3.
For CC1=NN(C(C#N)c2ccc([N+](=O)[O-])cc2)C(C)(C)C1 (stereo not given) the results were FXIIa inh 1536 28, PERK inh 1, Furin inhibitor -4, hK5 inh 57*, thrombin 1536 22 and FXIa inh 50*.
COc1ccc2c(c1)c(=O)oc1cc(O)ccc12 was read as FXIIa inh 1536 3, PERK inh 3.4*, Furin inhibitor -26, hK5 inh 0, thrombin 1536 0 and FXIa inh 2.
Screening Cc1nn(C(C)C(=O)NCC2CCCO2)c(=O)c2cc3occc3n12 (stereo not given) returned FXIIa inh 1536 3, PERK inh 1, Furin inhibitor -19, hK5 inh 43*, thrombin 1536 11 and FXIa inh 7.
`CN(c1ccc(OCC(=O)N2CCN(c3ccc(F)cc3)CC2)cc1)S(=O)(=O)c1cccs1` gave FXIIa inh 1536 3, PERK inh 0, Furin inhibitor -13, hK5 inh -22, thrombin 1536 1 and FXIa inh -6.
Cc1cc(C)nc(SCc2ccc(C(=O)N/N=C/c3ccco3)cc2)n1 was read as FXIIa inh 1536 6, PERK inh 0, Furin inhibitor -17, hK5 inh -1, thrombin 1536 -2 and FXIa inh -3.
For Cc1ccc(-n2c(=O)c3ccccc3n(CC(=O)C(C)(C)C)c2=O)cc1 the results were FXIIa inh 1536 26, PERK inh 0, Furin inhibitor -6, hK5 inh 46*, thrombin 1536 9 and FXIa inh 28.
